ChEMBL document CHEMBL1141159, “Design, synthesis, and antiviral activity of 2'-deoxy-2'-fluoro-2'-C-methylcytidine, a potent inhibitor of hepatitis C virus replication” (2005)

Assays:
Assay type in all cases: functional
[1] = Cytotoxic concentration against bovine viral diarrhea virus (BVDV) in MDBK cells; details: Bos taurus
In short: (§1)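 Cytotoxicity (CC50) read by MTS colorimetric cell-proliferation assay after 4 days of compound exposure.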

Huh-7 [2] = assay: Effective concentration required to reduce HCV replication RNA levels in Huh7 cells by 90% determined by HCV replicon assay; details: Homo sapiens
In short: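 Subgenomic HCV replicon cells were treated with compound, and HCV RNA was quantified by real-time quantitative RT-PCR to derive the concentration giving 90% reduction.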

[3] = Effective concentration required to reduce cytopathic effects caused by bovine viral diarrhea virus (BVDV) in MDBK cells by 90%; details: Bos taurus
Huh-7 [4] = assay: Cytotoxic concentration against HCV replication RNA levels in Huh7 cells determined by HCV replicon assay; details: Homo sapiens; in short: as §1

For `C[C@@]1(F)[C@H](O)[C@@H](CO)O[C@H]1n1ccc(N)nc1=O`, the CC50 [1] was > 100 µM, the EC90 (Huh-7 [2]) was 5.4 µM and the EC90 [3] was > 100 µM. For the same compound, the CC50 (Huh-7 [4]) was > 100 µM.
For `C[C@@]1(O)[C@H](O)[C@@H](CO)O[C@H]1n1ccc(N)nc1=O`, the CC50 [1] was > 100 µM, the EC90 (Huh-7 [2]) was 19 µM and the EC90 [3] was 2.3 µM. For the same compound, the CC50 (Huh-7 [4]) was > 100 µM.
For `C[C@@]1(F)[C@H](O)[C@@H](CO)O[C@H]1n1ccc(=O)[nH]c1=O`, the CC50 [1] was > 100 µM, the EC90 (Huh-7 [2]) was > 100 µM and the EC90 [3] was > 100 µM. The CC50 (Huh-7 [4]) was > 100 µM.
In the case of `Nc1ccn([C@@H]2O[C@H](CO)[C@@H](O)[C@@H]2F)c(=O)n1`, the CC50 [1] was > 100 µM, the EC90 (Huh-7 [2]) was 6.5 µM and the EC90 [3] was > 100 µM. For the same compound, the CC50 (Huh-7 [4]) was > 100 µM.
